Data reported in ChEMBL document CHEMBL4130474, “Spirotriazoline oxindoles: A novel chemical scaffold with in vitro anticancer properties” (Eur J Med Chem, 2017).
Activity calls are given as the source filed them. The rule behind the calls is not given here.

Experiments:
MCF7 = test: Antiproliferative activity in human MCF7 cells incubated for 72 hrs by MTT assay; assay type: functional, cell-based; settings: MCF7, 72 h
Summary of the method: (§1)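 Cells grown in RPMI 1640 with 10% FBS, penicillin/streptomycin; seeded at 2 × 10⁵ cells/mL, allowed to adhere 24 h, then exposed 72 h to compounds diluted in medium from DMSO stocks. MTT added after medium change, 3 h, formazan dissolved in DMSO, absorbance at 570 nm. Triplicate wells, at least 3 independent experiments; IC50 by non-linear regression.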

MDA-MB-231 [1] = test: Antiproliferative activity in human MDA-MB-231 cells incubated for 72 hrs by MTT assay; assay type: functional, cell-based; settings: MDA-MB-231, 72 h; summary of the method: as §1
HEK-293T = test: Antiproliferative activity in human HEK293T cells incubated for 72 hrs by MTT assay; assay type: cell-based; summary of the method: as §1
[2] = Selectivity index, ratio of IC50 for antiproliferative activity in HEK293T cells to IC50 for antiproliferative activity in human MCF7 cells; assay type: toxicity, cell-based; settings: HEK293T cells versus MCF7 cells, read-out: Ratio IC50
Summary of the method: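 Ratio of HEK 293T IC50 to MCF-7 IC50 from 72 h MTT assays.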

HCT-116 [3] = test: Antiproliferative activity in p53 (+/+) human HCT116 cells incubated for 72 hrs by MTS assay; assay type: functional, cell-based; settings: HCT-116, 72 h
Summary of the method: (§2)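 HCT116 p53(+/+) or p53(−/−) seeded at 1 × 10⁵ cells/mL, adhered 24 h, then treated 72 h with compounds diluted from DMSO stocks. Viability by MTS (CellTiter96 AQueous) with absorbance at 490 nm. Duplicate wells, three independent experiments; IC50 by non-linear regression.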

HCT-116 [4] = test: Antiproliferative activity in p53 (-/-) human HCT116 cells incubated for 72 hrs by MTS assay; assay type: functional, cell-based; settings: HCT-116, 72 h; summary of the method: as §2
[5] = Selectivity index, ratio of IC50 for antiproliferative activity in HEK293T cells to IC50 for antiproliferative activity in human p53 (+/+) human HCT116 cells; assay type: toxicity, cell-based; settings: HEK293T cells versus p53 (+/+) HCT116 cells, read-out: Ratio IC50
[6] = Selectivity index, ratio of IC50 for antiproliferative activity in HEK293T cells to IC50 for antiproliferative activity in human p53 (-/-) human HCT116 cells; assay type: toxicity, cell-based; settings: HEK293T cells versus p53 (-/-) HCT116 cells, read-out: Ratio IC50
[7] = Potency index, ratio of IC50 for antiproliferative activity in human p53 (-/-) human HCT116 cells to IC50 for antiproliferative activity in human p53 (+/+) human HCT116; assay type: functional
HCT-116 [8] = test: Induction of apoptosis in p53 (+/+) human HCT116 cells assessed as increase in early apoptotic cells level at antiproliferative IC50 level incubated for 72 hrs by Annexin-V and 7-AAD staining based flow cytometry; assay type: functional
Summary of the method: (§3)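 Cells detached with Accutase and stained with Annexin V/7-AAD (Guava Nexin), 20 min at room temperature in the dark. Flow cytometry, ≥5000 events per sample; three independent experiments.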

HCT-116 [9] = test: Induction of apoptosis in p53 (+/+) human HCT116 cells at 2 times antiproliferative IC50 level incubated for 72 hrs by Annexin-V and 7-AAD staining based flow cytometry; assay type: functional, cell-based; summary of the method: as §3
HCT-116 [10] = test: Induction of cell cycle arrest in p53 (+/+) human HCT116 cells assessed as accumulation at G0/G1 phase at antiproliferative IC50 level incubated for 24 hrs by propidium iodide staining based flow cytometry (reference value: 31.87%); assay type: functional
HCT-116 [11] = test: Induction of cell cycle arrest in p53 (+/+) human HCT116 cells assessed as accumulation at S phase at antiproliferative IC50 level incubated for 24 hrs by propidium iodide staining based flow cytometry (reference value: 38.3%); assay type: functional
HCT-116 [12] = test: Induction of cell cycle arrest in p53 (+/+) human HCT116 cells assessed as accumulation at G0/G1 phase at antiproliferative IC50 level incubated for 48 hrs by propidium iodide staining based flow cytometry (reference value: 50.48%); assay type: functional
HCT-116 [13] = test: Induction of cell cycle arrest in p53 (+/+) human HCT116 cells assessed as accumulation at S phase at antiproliferative IC50 level incubated for 48 hrs by propidium iodide staining based flow cytometry (reference value: 22.67%); assay type: functional
CCD-18Co [14] = test: Cytotoxicity in human CCD-18Co cells assessed as reduction in cell viability at antiproliferative IC50 (for p53 (+/+) human HCT116 cells) incubated for 72 hrs by MTS assay; assay type: cell-based
Summary of the method: (§4)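 CCD-18Co colon fibroblasts grown in DMEM with 10% FBS, penicillin/streptomycin, Glutamax, NEAA. […] Viability by MTS, absorbance at 490 nm. Triplicate wells, at least 2 independent experiments; mean ± SEM.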

CCD-18Co [15] = test: Cytotoxicity in human CCD-18Co cells assessed as reduction in cell viability at antiproliferative IC80 (for p53 (+/+) human HCT116 cells) incubated for 72 hrs by MTS assay; assay type: cell-based; summary of the method: as §4
[16] = molecular target: Tumour suppressor p53/oncoprotein Mdm2 (Homo sapiens) (UniProt P04637+Q00987); test: Inhibition of p53/MDM2 interaction (unknown origin) transfected in p53 (-/-) human HCT116 cells at 10 uM incubated for 4 hrs by Venus-based bimolecular fluorescence complementation assay
Sequence of Tumour suppressor p53/oncoprotein Mdm2 (Homo sapiens) (P04637 whole entry, looked up): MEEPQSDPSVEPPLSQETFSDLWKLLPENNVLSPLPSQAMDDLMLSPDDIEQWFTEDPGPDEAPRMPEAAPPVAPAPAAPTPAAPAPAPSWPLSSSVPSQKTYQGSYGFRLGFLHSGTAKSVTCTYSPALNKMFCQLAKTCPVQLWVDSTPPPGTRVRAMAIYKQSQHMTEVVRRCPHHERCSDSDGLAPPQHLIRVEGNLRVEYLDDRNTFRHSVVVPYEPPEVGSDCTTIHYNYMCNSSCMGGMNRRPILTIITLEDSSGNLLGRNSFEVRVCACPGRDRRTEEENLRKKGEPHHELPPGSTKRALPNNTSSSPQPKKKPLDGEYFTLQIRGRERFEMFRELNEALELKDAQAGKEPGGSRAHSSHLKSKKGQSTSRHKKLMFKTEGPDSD
Sequence of Tumour suppressor p53/oncoprotein Mdm2 (Homo sapiens) (Q00987 whole entry, looked up): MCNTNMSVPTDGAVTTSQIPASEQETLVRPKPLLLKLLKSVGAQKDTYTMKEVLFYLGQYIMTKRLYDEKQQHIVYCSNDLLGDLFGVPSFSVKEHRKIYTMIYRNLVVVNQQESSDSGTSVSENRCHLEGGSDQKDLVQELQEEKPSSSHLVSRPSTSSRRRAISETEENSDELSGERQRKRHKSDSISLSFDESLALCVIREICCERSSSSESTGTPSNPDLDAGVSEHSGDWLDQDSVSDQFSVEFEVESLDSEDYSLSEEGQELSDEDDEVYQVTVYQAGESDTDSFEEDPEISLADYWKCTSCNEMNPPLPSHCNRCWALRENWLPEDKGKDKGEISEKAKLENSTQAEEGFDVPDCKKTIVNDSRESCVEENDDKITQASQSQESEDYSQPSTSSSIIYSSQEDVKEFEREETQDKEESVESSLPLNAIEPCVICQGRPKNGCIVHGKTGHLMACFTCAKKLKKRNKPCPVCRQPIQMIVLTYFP
Summary of the method: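 HCT116 p53(−/−) co-transfected with V1-p53/MDM2-V2 BiFC plasmids using Lipofectamine 2000. Medium replaced 4–6 h after transfection, then compound (final 5 and 10 µM), nutlin-3a, or matched DMSO added; transfection period 24 h. Venus fluorescence read by flow cytometry and normalized to DMSO (100%). Three experiments.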

HCT-116 [17] = test: Reduction in MDM2 protein expression in p53 (+/+) human HCT116 cells at antiproliferative IC50 level incubated for 72 hrs by Western blot; assay type: functional, cell-based
Summary of the method: (§5)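 Lysed in NP-40 buffer, protein measured by Bradford, separated by 8%/14% SDS-PAGE, blotted to nitrocellulose. Probed overnight at 4 °C with anti-p53 (Pab-240) and anti-MDM2 (SMP-14), then HRP secondary with chemiluminescence. Ponceau S loading control, densitometry; two experiments.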

HCT-116 [18] = test: Increase in p53 protein expression in p53 (+/+) human HCT116 cells at antiproliferative IC50 level incubated for 72 hrs by Western blot; assay type: functional, cell-based; summary of the method: as §5
[19] = […], ratio of IC50 for antiproliferative activity in HEK293T cells to IC50 for antiproliferative activity in human MDA-MB-231 cells; assay type: toxicity, cell-based; settings: HEK293T cells versus MDA-MB-231 cells, read-out: Ratio IC50
Summary of the method: (§6)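 Ratio of HEK 293T IC50 to MDA-MB-231 IC50 from 72 h MTT assays.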

HCT-116 [20] = test: Induction of cell cycle arrest in p53 (+/+) human HCT116 cells assessed as accumulation at G2/M phase at antiproliferative IC50 level incubated for 24 hrs by propidium iodide staining based flow cytometry (reference value: 25.85%); assay type: functional
HCT-116 [21] = test: Induction of cell cycle arrest in p53 (+/+) human HCT116 cells assessed as accumulation at G2/M phase at antiproliferative IC50 level incubated for 48 hrs by propidium iodide staining based flow cytometry (reference value: 26.85%); assay type: functional
[22] = Potency index, ratio of IC50 for antiproliferative activity in human MCF7 cells to IC50 for antiproliferative activity in human MDA-MB-231 cells; assay type: functional
[23] = Potency index, ratio of IC50 for antiproliferative activity in human p53 (+/+) human HCT116 cells to IC50 for antiproliferative activity in human MDA-MB-231 cells; assay type: functional
[24] = Potency index, ratio of IC50 for antiproliferative activity in human p53 (-/-) human HCT116 cells to IC50 for antiproliferative activity in human MDA-MB-231 cells; assay type: functional
[25] = Selectivity index, ratio of IC50 for antiproliferative activity in HEK293T cells to IC50 for antiproliferative activity in human MDA-MB-231 cells; assay type: toxicity, cell-based; settings: HEK293T cells versus MDA-MB-231 cells, read-out: Ratio IC50; summary of the method: as §6
MDA-MB-231 [26] = test: Induction of cell cycle arrest in human MDA-MB-231 cells at antiproliferative IC50 level by propidium iodide staining based flow cytometry; assay type: functional
MDA-MB-231 [27] = test: Induction of apoptosis in human MDA-MB-231 cells assessed as increase in caspase3/7 activity at antiproliferative IC50 level incubated for 48 hrs by Caspase-Glo 3/7 Assay; assay type: functional

| Structure (SMILES) | IC50 (MCF7) [µM] | IC50 (MDA-MB-231 [1]) [µM] | IC50 (HEK-293T) [µM] | selectivity ratio [2] | IC50 (HCT-116 [3]) [µM] | IC50 (HCT-116 [4]) [µM] | selectivity ratio [5] | selectivity ratio [6] | fold change (FC) (HCT-116 [8]) | Activity (HCT-116 [9]) | Activity (HCT-116 [10]) [%] | Activity (HCT-116 [11]) [%] | Activity (HCT-116 [12]) [%] | Activity (HCT-116 [13]) [%] | Activity (CCD-18Co [14]) | Activity (CCD-18Co [15]) [%] | selectivity ratio [19] | also measured |
| --- | --- | --- | --- | --- | --- | --- | --- | --- | --- | --- | --- | --- | --- | --- | --- | --- | --- | --- |
| O=C1Nc2ccc(Br)cc2C12N(c1ccccc1Cl)N=C(c1cccc(Cl)c1)N2c1cccc(Cl)c1 (centres undefined) | 9.5 | 7.6 | 21.4 | 2.3 | 13.9 | 17.7 | 1.5 | < 2 | 2.8 | Dose-dependent effect | 34.54 | 42.61 | 65.49 | 33.41 | Non-Toxic | 40 | – | Ratio IC50 [7]: 1.3; inhibition [16]: Active; Activity (HCT-116 [17]): Active; Activity (HCT-116 [18]): Active |
| O=C1Nc2ccc(Cl)cc2C12N(c1ccccc1)N=C(c1ccccc1)N2c1cccc(Cl)c1 (centres undefined) | 9.8 | 8.9 | > 100 | 2.5 to 10.2 | 16.3 | 17.9 | 2.5 to 5.6 | 2.5 to 5.6 | 3.1 | Dose-dependent effect | 50.11 | 36.42 | 58 | 31.34 | Non-Toxic | 40 | ≥ 2.5 | Activity (HCT-116 [20]): 13.87%; Activity (HCT-116 [21]): 13.65% |
| O=C1Nc2ccc(Br)cc2C12N(c1ccccc1)N=C(c1ccccc1)N2c1ccccc1 (centres undefined) | 23 | 6.7 | 56.3 | 2.4 to 2.5 | 22.2 | 22.5 | 2.5 | 2.5 | – | – | – | – | – | – | – | – | ≥ 2.5 | Ratio IC50 [22]: >=2.4; Ratio IC50 [23]: >=2.4; Ratio IC50 [24]: >=2.4; selectivity ratio [25]: ≥ 2.4; Activity (MDA-MB-231 [26]): inactive; fold change (FC) (MDA-MB-231 [27]): 2.5 |
